Assay results: ChEMBL document CHEMBL4014335, “Activation of Phenyl 4-(2-Oxo-3-alkylimidazolidin-1-yl)benzenesulfonates Prodrugs by CYP1A1 as New Antimitotics Targeting Breast Cancer Cells” (J Med Chem, 2017)
Calls of active or inactive are those of the source. The calls are words filed in the database; no cut-off is given here.

Columns and labels:
MDA-MB-231 [1] = experiment: Cell cycle arrest in human MDA-MB-231 cells assessed as accumulation at S phase at 8 nM after 24 hrs by DAPI-staining based FACS analysis (reference value: 9.7%); format: functional
MDA-MB-468 [2] = experiment: Cell cycle arrest in human MDA-MB-468 cells assessed as accumulation at G0/G1 phase at 8 nM after 24 hrs by DAPI-staining based FACS analysis (reference value: 63.3%); format: functional
MDA-MB-468 [3] = experiment: Cell cycle arrest in human MDA-MB-468 cells assessed as accumulation at G2/M phase at 8 nM after 24 hrs by DAPI-staining based FACS analysis (reference value: 19.5%); format: functional
MCF7 [4] = experiment: Cell cycle arrest in human MCF7 cells assessed as accumulation at G2/M phase at 8 nM after 24 hrs by DAPI-staining based FACS analysis (reference value: 22.3%); format: functional
MCF7 [5] = experiment: Cell cycle arrest in human MCF7 cells assessed as accumulation at G0/G1 phase at 50 nM after 24 hrs by DAPI-staining based FACS analysis (reference value: 65.5%); format: functional
Cytochrome P450 1A1 = biological target: T1, Cytochrome P450 1A1 (Homo sapiens, UniProt P04798); experiment: Prodrug activation assessed as time required for human supersomes CYP1A1-mediated 3,4,5-trimethoxyphenyl 4-(2-oxoimidazolidin-1-yl)benzenesulfonate formation after 4 hrs by HPLC-MS analysis; format: ADME; conditions: recombinant enzyme
T1 sequence (P04798 whole entry): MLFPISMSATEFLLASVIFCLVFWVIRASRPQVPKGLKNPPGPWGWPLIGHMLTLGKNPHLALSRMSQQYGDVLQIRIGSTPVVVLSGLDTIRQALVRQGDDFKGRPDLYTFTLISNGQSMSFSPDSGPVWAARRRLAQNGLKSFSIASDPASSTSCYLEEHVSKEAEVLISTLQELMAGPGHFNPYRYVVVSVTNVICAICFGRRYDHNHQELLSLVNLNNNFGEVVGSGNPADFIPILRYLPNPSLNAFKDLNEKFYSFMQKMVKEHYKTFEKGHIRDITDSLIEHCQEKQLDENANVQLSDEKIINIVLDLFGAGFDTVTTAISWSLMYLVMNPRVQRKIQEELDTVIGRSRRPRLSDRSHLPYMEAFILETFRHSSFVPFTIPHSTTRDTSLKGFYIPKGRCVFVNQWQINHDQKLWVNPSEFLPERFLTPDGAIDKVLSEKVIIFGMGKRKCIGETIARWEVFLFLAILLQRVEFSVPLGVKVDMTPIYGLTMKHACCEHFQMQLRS

MCF7 [6] = experiment: Antiproliferative activity against human MCF7 cells after 48 hrs by SRB assay; format: functional, cell-based; conditions: MCF7, 48 h
In short: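 SRB assay run as in the NCI screen with slight modifications. Seeding: HT-29 5.0 x 10^3, M21 3.5 x 10^3, MCF7 7.5 x 10^3 cells; cells preincubated 24 h. Drug in DMSO added at 0.75 to 1.0 x 10^5 nM for 48 h. TCA fixation, sulforhodamine B staining, absorbance 530-565 nm. At least two experiments in triplicate; runs accepted only when relative SD < 10%.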

MDA-MB-468 [7] = experiment: Cytotoxicity against human MDA-MB-468 cells after 72 hrs in presence of CYP1A1 inhibitor tacrine by SRB assay; format: functional, cell-based
In short: (§1)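 MDA-MB-468 cells (5.0 x 10^3/well) seeded and incubated 24 h. Drug freshly dissolved in DMSO, given at 0.75 to 1.0 x 10^5 nM, together with subtoxic CYP inhibitor, for 72 h. Cells fixed with cold 10% TCA and stained with 0.1% sulforhodamine B. Bound dye taken up in 10 mM Tris, absorbance read at 530-565 nm. At least two experiments, triplicate cultures.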

Homo sapiens [8] = species on record: Homo sapiens; experiment: Destabilization of microtubule network in human MDA-MB-231 cells at 50 nM after 24 hrs by fluorescence microscopic analysis; format: cell-based
MDA-MB-468 [9] = experiment: Cytotoxicity against human MDA-MB-468 cells after 72 hrs in presence of CYP inhibitor mefipristone by SRB assay; format: functional, cell-based
In short: (§2)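 MDA-MB-468 cells co-incubated for 72 h with drug plus a subtoxic concentration of a CYP inhibitor. Viability read by SRB assay: TCA fixation, sulforhodamine B staining, absorbance at 530-565 nm.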

MDA-MB-468 [10] = experiment: Cytotoxicity against human MDA-MB-468 cells after 72 hrs in presence of CYP inhibitor pentachlorophenol by SRB assay; format: functional, cell-based; in short: as §2
MDA-MB-231 [11] = experiment: Cell cycle arrest in human MDA-MB-231 cells assessed as accumulation at S phase at 50 nM after 24 hrs by DAPI-staining based FACS analysis (reference value: 9.7%); format: functional
Cytochrome P450 1B1 = biological target: T2, Cytochrome P450 1B1 (Homo sapiens, UniProt Q16678); experiment: Prodrug activation assessed as human supersomes CYP1B1-mediated 3,4,5-trimethoxyphenyl 4-(2-oxoimidazolidin-1-yl)benzenesulfonate formation after 4 hrs by HPLC-MS analysis; format: ADME; conditions: recombinant enzyme
T2 sequence (Q16678 whole entry): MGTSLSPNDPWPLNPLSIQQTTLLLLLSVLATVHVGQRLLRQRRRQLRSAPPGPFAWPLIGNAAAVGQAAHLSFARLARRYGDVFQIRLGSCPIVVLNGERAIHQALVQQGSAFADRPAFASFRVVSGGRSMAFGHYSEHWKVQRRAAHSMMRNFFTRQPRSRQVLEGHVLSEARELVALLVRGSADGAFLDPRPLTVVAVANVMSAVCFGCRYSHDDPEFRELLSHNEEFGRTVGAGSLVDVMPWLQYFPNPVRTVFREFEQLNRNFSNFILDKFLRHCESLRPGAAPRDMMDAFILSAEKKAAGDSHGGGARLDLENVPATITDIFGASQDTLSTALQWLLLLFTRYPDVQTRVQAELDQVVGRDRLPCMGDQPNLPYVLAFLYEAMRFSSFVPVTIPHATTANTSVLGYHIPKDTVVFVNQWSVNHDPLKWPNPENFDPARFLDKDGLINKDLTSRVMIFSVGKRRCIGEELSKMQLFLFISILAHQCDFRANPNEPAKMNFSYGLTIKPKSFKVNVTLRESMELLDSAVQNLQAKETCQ

MDA-MB-231 [12] = experiment: Antiproliferative activity against ER/PR/HER2 deficient human MDA-MB-231 cells after 72 hrs in presence of phenol red by SRB assay; format: functional, cell-based
In short: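 SRB antiproliferative assay (modified NCI protocol). Cells seeded per well (SK-BR-3, MDA-MB-231, T47D, HT-1080, HT-1080 CYP1A1 and empty-vector: 3.0 x 10^3; MDA-MB-468: 5.0 x 10^3; MCF7: 7.5 x 10^3), preincubated 24 h. DMSO-solubilized drug added at 0.75 to 1.0 x 10^5 nM, then 72 h. Fixed with cold 10% TCA, stained with 0.1% sulforhodamine B, absorbance read at 530-565 nm. At least two experiments, triplicate cultures.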

[13] = Stability in human liver microsomes assessed as compound remaining after 60 mins by HPLC-MS analysis
MDA-MB-468 [14] = experiment: Cytotoxicity against human MDA-MB-468 cells after 72 hrs in presence of CYP1A1 inhibitor quercetin by SRB assay; format: functional, cell-based; in short: as §1
Homo sapiens [15] = species on record: Homo sapiens; experiment: Destabilization of microtubule network in human MDA-MB-468 cells at 50 nM after 24 hrs by fluorescence microscopic analysis; format: cell-based

SMILES	Activity (MDA-MB-231 [1])	Activity (MDA-MB-468 [2])	Activity (MDA-MB-468 [3])	Activity (MCF7 [4])	Activity (MCF7 [5])	Time (Cytochrome P450 1A1)	IC50 (MCF7 [6])	Activity (MDA-MB-468 [7])	Activity (Homo sapiens [8])	Activity (MDA-MB-468 [9])	Activity (MDA-MB-468 [10])	Activity (MDA-MB-231 [11])	Drug metabolism (Cytochrome P450 1B1)	Activity (MDA-MB-231 [12])	remaining at 1 h [13]	Activity (MDA-MB-468 [14])	Activity (Homo sapiens [15])
COc1cc(OS(=O)(=O)c2ccc(N3CCNC3=O)cc2)cc(OC)c1OC	8.9%	10.6%	74.4%	44.1%													
CCCCN1CCN(c2ccc(S(=O)(=O)Oc3cc(OC)c(OC)c(OC)c3)cc2)C1=O					3.7%	30 min	10 nM	inactive	inactive	Active	Active	9.2%	Metabolite_Notdetected	inactive	25%	inactive	Active
